Data: ChEMBL document CHEMBL2346518, “Synthesis and evaluation of nicotinamide derivative as anti-angiogenic agents” (Bioorg Med Chem Lett, 2013)
Calls of active or inactive are those of the source. No cut-off for these calls is given here.

Tests used:
HUVEC [1] = assay: Inhibition of VEGF-induced human HUVEC cell migration incubated 1 hr prior to VEGF-challenge measured after 24 hrs by wound healing assay; type: functional, cell-based
Procedure, shortened: (§1)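 Wound made with a scraper in near-confluent HUVECs. Cells pretreated 1 h with compound (10–100 nM), then migration induced with VEGF 10 ng/ml. Wound area photographed after 24 h.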

Aorta = assay: Inhibition of VEGF-induced microvessel sprouting around Sprague-Dawley rat aortic rings; type: functional, tissue-based
Procedure, shortened: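 Aortas from Sprague-Dawley rats cleaned of periadventitial fat and cut into 1–1.5 mm rings. Rings embedded in Matrigel with VEGF ± compound (10, 50, 100 nM); medium alone as control. Sprouts fixed and photographed after 7 days at ×100. Three independent experiments.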

HUVEC [2] = assay: Inhibition of VEGF-induced human HUVEC cell proliferation at 10 to 100 nM incubated 1 hr prior to VEGF-challenge measured after 24 hrs by BrdU incorporation assay; type: functional, cell-based
Procedure, shortened: (§2)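 HUVECs pretreated 1 h with compound (100 nM single point, or 10, 50, 100 nM), then VEGF 10 ng/ml for 24 h. BrdU incorporation detected with anti-BrdU monoclonal antibody and peroxidase secondary, absorbance at 450 nm. Means of three experiments ± SD. ANOVA/Dunnett.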

HUVEC [3] = assay: Inhibition of VEGF-induced human HUVEC cell capillary tube formation at 10 to 100 nM incubated prior to VEGF-challenge; type: functional, cell-based
Procedure, shortened: (§3)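 HUVECs pretreated 1 h with compound, then seeded at 4 to 7 × 10⁴ cells on growth-factor-reduced Matrigel in EBM with or without VEGF 10 ng/ml. Tubular structures photographed after 6 h at ×100. Means of three experiments ± SD. ANOVA/Dunnett.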

HUVEC [4] = assay: Inhibition of VEGF-induced human HUVEC cell migration at 10 nM incubated 1 hr prior to VEGF-challenge measured after 24 hrs by Trans-well assay; type: functional, cell-based
Procedure, shortened: (§4)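 Boyden chamber with 8 μm pore membrane. HUVECs in upper chamber with compound in 0.1% EBM; VEGF 10 ng/ml in lower chamber. Cells that migrated through the pores counted after 24 h. Means of three experiments ± SD. ANOVA with Dunnett's test.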

[5] = target: Vascular endothelial growth factor receptor 2 (Homo sapiens) (UniProt P35968); assay: Inhibition of VEGF-induced VEGFR2 phosphorylation at Tyr1175 in human HUVEC cell incubated 1 hr prior to VEGF-challenge measured after 5 mins by Western blot analysis
Procedure, shortened: (§5)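 HUVECs pretreated 1 h with compound (10, 50 or 100 nM), then stimulated with VEGF 10 ng/ml. Phospho-VEGFR2 read at 5 min and phospho-Akt at 30 min by Western blot.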

HUVEC [6] = assay: Inhibition of VEGF-induced human HUVEC cell migration at 10 to 100 nM incubated 1 hr prior to VEGF-challenge measured after 24 hrs by wound healing assay; type: functional, cell-based; procedure, shortened: as §1
HUVEC [7] = assay: Inhibition of VEGF-induced human HUVEC cell capillary tube formation incubated prior to VEGF-challenge; type: functional, cell-based; procedure, shortened: as §3
[8] = target: Vascular endothelial growth factor receptor 2 (Homo sapiens) (UniProt P35968); assay: Inhibition of VEGF-induced VEGFR2 in human HUVEC cell assessed as AKT phosphorylation at Ser473 incubated 1 hr prior to VEGF-challenge measured after 30 mins by Western blot analysis; procedure, shortened: as §5
HUVEC [9] = assay: Inhibition of VEGF-induced human HUVEC cell migration incubated 1 hr prior to VEGF-challenge measured after 24 hrs by Trans-well assay; type: functional, cell-based; procedure, shortened: as §4
[10] = target: Vascular endothelial growth factor receptor 2 (Homo sapiens) (UniProt P35968); assay: Inhibition of VEGF-induced VEGFR phosphorylation at Tyr1175 in human HUVEC cell at 10 to 100 nM incubated 1 hr prior to VEGF-challenge measured after 5 mins by Western blot analysis; procedure, shortened: as §5
[11] = target: Vascular endothelial growth factor receptor 2 (Homo sapiens) (UniProt P35968); assay: Inhibition of VEGF-induced VEGFR2 phosphorylation at Tyr1175 in human HUVEC cell incubated 1 hr prior to VEGF-challenge measured after 5 mins by PathScan ELISA
Procedure, shortened: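 HUVECs given compound (10, 50 or 100 nM) 1 h before 5 min VEGF (10 ng/ml). VEGFR2 Tyr1175 phosphorylation measured by PathScan ELISA. Means of three experiments ± SD. ANOVA with Dunnett's post-hoc test.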

[12] = target: Vascular endothelial growth factor receptor 2 (Homo sapiens) (UniProt P35968); assay: Inhibition of VEGF-induced VEGFR in human HUVEC cell assessed as AKT phosphorylation at Ser473 at 10 to 100 nM incubated 1 hr prior to VEGF-challenge measured after 30 mins by Western blot analysis; procedure, shortened: as §5
HUVEC [13] = assay: Inhibition of VEGF-induced human HUVEC cell proliferation incubated 1 hr prior to VEGF-challenge measured after 24 hrs by BrdU incorporation assay; type: functional, cell-based; procedure, shortened: as §2

Sequence of Vascular endothelial growth factor receptor 2 (Homo sapiens) (P35968 whole entry): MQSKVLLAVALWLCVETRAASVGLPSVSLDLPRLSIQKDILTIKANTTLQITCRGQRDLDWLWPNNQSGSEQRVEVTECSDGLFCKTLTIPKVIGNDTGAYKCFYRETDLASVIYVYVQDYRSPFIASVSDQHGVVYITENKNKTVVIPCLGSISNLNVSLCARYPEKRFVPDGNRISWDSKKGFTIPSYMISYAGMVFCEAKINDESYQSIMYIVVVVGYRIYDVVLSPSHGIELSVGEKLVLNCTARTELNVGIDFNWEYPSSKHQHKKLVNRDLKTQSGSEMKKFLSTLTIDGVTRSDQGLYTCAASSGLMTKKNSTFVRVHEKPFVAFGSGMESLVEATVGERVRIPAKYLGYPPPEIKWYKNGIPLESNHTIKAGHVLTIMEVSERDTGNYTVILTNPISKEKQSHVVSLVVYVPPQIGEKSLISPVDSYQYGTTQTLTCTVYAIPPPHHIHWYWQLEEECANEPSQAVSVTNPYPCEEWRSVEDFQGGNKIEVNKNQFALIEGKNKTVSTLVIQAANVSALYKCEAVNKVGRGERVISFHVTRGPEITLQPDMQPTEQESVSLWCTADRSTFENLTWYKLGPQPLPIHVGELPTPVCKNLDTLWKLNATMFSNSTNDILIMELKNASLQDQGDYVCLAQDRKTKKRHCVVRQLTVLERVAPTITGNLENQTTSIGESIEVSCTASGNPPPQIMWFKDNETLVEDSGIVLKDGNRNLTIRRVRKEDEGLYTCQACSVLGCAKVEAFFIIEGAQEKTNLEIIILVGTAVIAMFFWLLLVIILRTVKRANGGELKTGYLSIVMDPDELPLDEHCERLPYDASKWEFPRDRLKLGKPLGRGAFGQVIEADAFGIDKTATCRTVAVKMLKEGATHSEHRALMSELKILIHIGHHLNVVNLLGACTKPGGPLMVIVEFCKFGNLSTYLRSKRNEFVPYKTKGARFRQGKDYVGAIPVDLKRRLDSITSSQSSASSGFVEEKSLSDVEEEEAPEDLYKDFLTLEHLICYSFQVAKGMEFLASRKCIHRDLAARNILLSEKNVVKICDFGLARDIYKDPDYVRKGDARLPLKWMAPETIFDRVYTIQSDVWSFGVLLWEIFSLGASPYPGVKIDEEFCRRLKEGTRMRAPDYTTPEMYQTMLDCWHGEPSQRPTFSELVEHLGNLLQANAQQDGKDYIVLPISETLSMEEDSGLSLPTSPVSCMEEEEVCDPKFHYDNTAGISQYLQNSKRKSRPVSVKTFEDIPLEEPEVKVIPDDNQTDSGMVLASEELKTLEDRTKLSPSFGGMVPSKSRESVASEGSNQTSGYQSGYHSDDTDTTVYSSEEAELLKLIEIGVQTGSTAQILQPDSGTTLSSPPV

inhibition [5] | inhibition [8] | inhibition [10] | inhibition [11] | inhibition [12] | SMILES | inhibition (HUVEC [1]) | inhibition (Aorta) | inhibition (HUVEC [2]) | inhibition (HUVEC [3]) | inhibition (HUVEC [4]) | inhibition (HUVEC [6]) | inhibition (HUVEC [7]) | inhibition (HUVEC [9]) | inhibition (HUVEC [13])
Dose-dependent effect | Dose-dependent effect | Active | Dose-dependent effect | Active | CC(c1ncnc(Cl)c1F)N1CCC(Nc2ncccc2C(=O)Nc2cccc(Cl)c2)CC1 (stereo not given) | Dose-dependent effect | Dose-dependent effect | Active | Active | Active | Dose-dependent effect | Dose-dependent effect | Dose-dependent effect | Dose-dependent effect
 |  |  |  |  | O=C(Nc1cccc(Cl)c1)c1cccnc1NC1CCN(Cc2ccccc2)CC1 |  |  | Active |  |  |  |  |  | 
